Experiments:
Interstitial collagenase = target: T1, Interstitial collagenase (Homo sapiens, UniProt P03956); assay: In vitro inhibitory activity against matrix metalloprotease-1 (MMP-1)
T1 sequence (P03956 whole entry): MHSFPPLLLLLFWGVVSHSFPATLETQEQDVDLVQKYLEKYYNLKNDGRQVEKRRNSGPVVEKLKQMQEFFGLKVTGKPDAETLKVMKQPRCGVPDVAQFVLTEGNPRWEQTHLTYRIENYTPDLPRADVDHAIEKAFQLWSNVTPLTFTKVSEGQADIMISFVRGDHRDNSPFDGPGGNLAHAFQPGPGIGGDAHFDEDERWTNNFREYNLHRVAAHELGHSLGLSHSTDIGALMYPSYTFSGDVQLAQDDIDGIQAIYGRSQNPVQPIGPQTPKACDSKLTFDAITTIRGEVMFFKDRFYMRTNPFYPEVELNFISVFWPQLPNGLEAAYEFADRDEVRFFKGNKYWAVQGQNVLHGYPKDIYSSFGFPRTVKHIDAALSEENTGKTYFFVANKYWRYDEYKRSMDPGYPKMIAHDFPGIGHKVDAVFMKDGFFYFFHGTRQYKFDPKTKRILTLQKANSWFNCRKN

Collagenase 3 = Collagenase 3 (Homo sapiens, UniProt P45452); assay: In vitro inhibitory activity against matrix metalloprotease-13 (MMP-13)
Stromelysin-1 = Stromelysin-1 (Homo sapiens, UniProt P08254); assay: In vitro inhibitory activity against matrix metalloprotease-3 (MMP-3)
[1] = target: Matrix metalloproteinase-9 (Homo sapiens, UniProt P14780); assay: In vitro inhibitory activity against matrix metalloprotease-9 (MMP-9)
Matrilysin = target: T2, Matrilysin (Homo sapiens, UniProt P09237); assay: In vitro inhibitory activity against matrix metalloprotease-7 (MMP-7)
T2 sequence (P09237 whole entry): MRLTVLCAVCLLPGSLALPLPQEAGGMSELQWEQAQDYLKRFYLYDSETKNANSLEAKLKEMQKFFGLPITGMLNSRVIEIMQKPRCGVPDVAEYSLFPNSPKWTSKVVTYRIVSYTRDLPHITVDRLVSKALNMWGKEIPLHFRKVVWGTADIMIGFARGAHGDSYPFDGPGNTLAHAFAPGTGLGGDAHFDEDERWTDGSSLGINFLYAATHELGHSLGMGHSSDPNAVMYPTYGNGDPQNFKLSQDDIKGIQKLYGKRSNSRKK
Outline: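 MMP-7 supplied as active enzyme. It was incubated with 8 µM […] in 50 mM Tris-HCl pH 7.5, 10 mM CaCl2, 0.15 M NaCl, 0.05% Brij for 20-30 min at 37 °C with varying inhibitor. The reaction was quenched with 50 mM EDTA and fluorescence read at ex 328/em 393 nm. Activity is expressed as % of uninhibited control, triplicates; IC50 from 4-parameter logistic fit.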

Sequence of Matrix metalloproteinase-9 (P14780 whole entry): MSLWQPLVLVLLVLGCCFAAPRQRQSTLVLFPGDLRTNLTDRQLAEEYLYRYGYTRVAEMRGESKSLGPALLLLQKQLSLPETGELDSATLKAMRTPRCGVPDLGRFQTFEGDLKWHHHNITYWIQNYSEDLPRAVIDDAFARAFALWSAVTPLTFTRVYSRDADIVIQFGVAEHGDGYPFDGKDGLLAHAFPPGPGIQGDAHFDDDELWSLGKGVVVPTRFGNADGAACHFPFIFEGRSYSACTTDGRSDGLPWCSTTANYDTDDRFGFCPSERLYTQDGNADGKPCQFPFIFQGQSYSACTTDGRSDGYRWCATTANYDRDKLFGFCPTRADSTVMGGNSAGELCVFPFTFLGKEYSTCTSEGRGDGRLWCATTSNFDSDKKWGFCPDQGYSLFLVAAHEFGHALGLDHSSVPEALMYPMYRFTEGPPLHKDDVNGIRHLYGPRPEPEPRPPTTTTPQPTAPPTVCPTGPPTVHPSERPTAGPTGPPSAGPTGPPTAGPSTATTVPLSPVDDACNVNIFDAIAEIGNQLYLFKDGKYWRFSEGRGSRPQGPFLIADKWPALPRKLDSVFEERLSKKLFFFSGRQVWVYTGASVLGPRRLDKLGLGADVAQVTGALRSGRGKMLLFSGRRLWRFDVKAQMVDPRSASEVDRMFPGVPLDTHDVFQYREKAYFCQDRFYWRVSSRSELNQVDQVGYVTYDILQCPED
Sequence of Stromelysin-1 (P08254 whole entry): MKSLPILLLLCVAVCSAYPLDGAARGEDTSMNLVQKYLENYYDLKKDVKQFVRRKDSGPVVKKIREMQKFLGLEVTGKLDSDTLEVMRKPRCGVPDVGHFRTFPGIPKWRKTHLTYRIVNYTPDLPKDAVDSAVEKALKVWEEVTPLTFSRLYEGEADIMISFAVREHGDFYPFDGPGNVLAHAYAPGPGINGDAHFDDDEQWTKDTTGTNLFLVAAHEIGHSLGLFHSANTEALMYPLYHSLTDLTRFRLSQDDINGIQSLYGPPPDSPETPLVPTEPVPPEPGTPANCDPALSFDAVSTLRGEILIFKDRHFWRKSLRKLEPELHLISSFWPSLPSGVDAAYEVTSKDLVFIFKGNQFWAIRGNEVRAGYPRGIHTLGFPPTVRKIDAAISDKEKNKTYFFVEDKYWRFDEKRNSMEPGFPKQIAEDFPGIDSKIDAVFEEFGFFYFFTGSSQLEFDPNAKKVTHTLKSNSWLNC

Structure (SMILES) | IC50 (Interstitial collagenase) [nM] | IC50 (Collagenase 3) [nM] | IC50 (Stromelysin-1) [nM] | IC50 [1] [nM] | IC50 (Matrilysin) [nM]
COCCN(CCOC)C(=O)N1CCN(S(=O)(=O)c2ccc(Br)cc2)C(C(=O)NO)C1 (stereo unspecified) | 49 | 3.2 | 385 | 20 | 1130
COc1ccc(S(=O)(=O)N2CCN(C(=O)N3CCCCCC3)CC2C(=O)NO)cc1 (stereo unspecified) | 158 | 2.9 | 54 |  | 2690
COc1ccc(S(=O)(=O)N2CCNCC2C(=O)NO)cc1 (stereo unspecified) |  |  |  | 6.9 | 
CCCCCCN(C)C(=O)N1CCN(S(=O)(=O)c2ccc(OC)cc2)C(C(=O)NO)C1 (stereo unspecified) | 71 | 1.9 | 4.3 | 6 | 3240
COc1ccc(S(=O)(=O)N2CCN(C(=O)C3CCCCC3)CC2C(=O)NO)cc1 (stereo unspecified) | 219 | 1.5 | 27 | 1.8 | 2170
CCOCCCOC(=O)N1CCN(S(=O)(=O)c2ccc(OC)cc2)C(C(=O)NO)C1 (stereo unspecified) | 22 | 0.7 | 5.3 | 0.6 | 483
COc1ccc(S(=O)(=O)N2CCN(S(=O)(=O)c3sc(N)nc3C)CC2C(=O)NO)cc1 (stereo unspecified) | 31 | 2 | 2.5 | 2.1 | 1280
COc1ccc(S(=O)(=O)N2CCN(C(=O)c3cccs3)CC2C(=O)NO)cc1 (stereo unspecified) | 68 | 1.9 | 15 | 1.3 | 710
COc1ccc(S(=O)(=O)N2CCN(C(=O)OCc3cccnc3)CC2C(=O)NO)cc1 (stereo unspecified) | 18 | 1 | 8.9 | 1.9 | 502
COc1ccc(S(=O)(=O)N2CCN(C(=S)NCc3ccccc3)CC2C(=O)NO)cc1 (stereo unspecified) | 68 |  | 41 | 6.6 | 401
COc1ccc(S(=O)(=O)N2CCN(C)CC2C(=O)NO)cc1 (stereo unspecified) |  | 21 | 269 | 25 | 10000
COc1ccc(S(=O)(=O)N2CCN(C(=O)c3c(-c4ccccc4)noc3C)CC2C(=O)NO)cc1 (stereo unspecified) | 1320 | 27 | 410 | 22 | 22100
COc1ccc(S(=O)(=O)N2CCN(C(=O)c3ccccc3)CC2C(=O)NO)cc1 (stereo unspecified) | 81 |  | 66 |  | 1520
COc1ccc(S(=O)(=O)N2CCN(C(=O)OC(C)(C)C)CC2C(=O)NO)cc1 (stereo unspecified) | 81 |  | 60 | 2.3 | 1460
CCCCCCNC(=O)N1CCN(S(=O)(=O)c2ccc(OC)cc2)C(C(=O)NO)C1 (stereo unspecified) | 30 | 1.4 | 28 | 2.6 | 497
COc1ccc(S(=O)(=O)N2CCN(S(=O)(=O)c3c(C)noc3C)CC2C(=O)NO)cc1 (stereo unspecified) | 54 | 1.3 | 3.2 | 2.4 | 1020
COc1ccc(S(=O)(=O)N2CCN(C(=O)c3ccco3)CC2C(=O)NO)cc1 (stereo unspecified) | 25 | 2.5 | 7.5 | 1.6 | 642
COc1ccc(S(=O)(=O)N2CCN(Cc3ccccc3)CC2C(=O)NO)cc1 (stereo unspecified) | 324 | 8 | 75 | 7.6 | 14000
COc1ccc(S(=O)(=O)N2CCN(S(C)(=O)=O)CC2C(=O)NO)cc1 (stereo unspecified) | 8 | 1 | 3.5 | 0.6 | 483
COc1ccc(S(=O)(=O)N2CCN(C(=O)NCCc3ccccc3)CC2C(=O)NO)cc1 (stereo unspecified) | 70 |  | 27 | 3.6 | 824

Structure (SMILES) | IC50 (Interstitial collagenase) [nM] | IC50 (Collagenase 3) [nM] | IC50 (Stromelysin-1) [nM] | IC50 [1] [nM] | IC50 (Matrilysin) [nM]
CCCCCC(=O)N1CCN(S(=O)(=O)c2ccc(OC)cc2)C(C(=O)NO)C1 (stereo unspecified) | 115 |  | 39 |  | 787
COc1ccc(S(=O)(=O)N2CCN(C(=O)N(C)Cc3ccccc3)CC2C(=O)NO)cc1 (stereo unspecified) | 322 | 1.8 | 38 |  | 
COc1ccc(S(=O)(=O)N2CCN(C(=O)OCc3ccccc3)CC2C(=O)NO)cc1 (stereo unspecified) | 24 | 1.3 |  | 1.9 | 232
COc1ccc(S(=O)(=O)N2CCN(S(=O)(=O)c3ccc(OC)cc3)C(C(=O)NO)C2)cc1 (stereo unspecified) | 60 | 1.3 | 13 | 1.2 | 1890
COc1ccc(S(=O)(=O)N2CCN(C(=O)Nc3cccc(OC)c3)CC2C(=O)NO)cc1 (stereo unspecified) | 80 | 2.8 | 13 | 4.1 | 1100
COc1ccc(S(=O)(=O)N2CCN(C(=O)[C@@H](O)C(C)C)CC2C(=O)NO)cc1 (stereo partly specified) | 227 | 1 | 60 | 4.4 | 1690
COc1ccc(S(=O)(=O)N2CCN(C(=O)c3cccnc3)CC2C(=O)NO)cc1 (stereo unspecified) | 994 | 57 | 184 | 32 | 27700
COc1ccc(S(=O)(=O)N2CCN(C(=O)N3CCOCC3)CC2C(=O)NO)cc1 (stereo unspecified) | 228 | 54 | 124 | 8.3 | 4350
CCCCCCN1CCN(S(=O)(=O)c2ccc(OC)cc2)C(C(=O)NO)C1 (stereo unspecified) | 996 | 4.2 | 71 | 17 | 15700
COc1ccc(S(=O)(=O)N2CCN(C(=O)c3snnc3C)CC2C(=O)NO)cc1 (stereo unspecified) | 1060 | 21 | 173 | 17 | 6090
CCCN(CC1CC1)C(=O)N1CCN(S(=O)(=O)c2ccc(OC)cc2)C(C(=O)NO)C1 (stereo unspecified) |  | 1.1 | 65 |  | 2090
COc1ccc(S(=O)(=O)N2CCN(c3nc(-c4ccccc4)cs3)CC2C(=O)NO)cc1 (stereo unspecified) | 325 |  | 11 | 28 | 3290
CCCCCCN(C)C(=O)N1CCN(S(=O)(=O)c2ccc(Br)cc2)C(C(=O)NO)C1 (stereo unspecified) | 87 | 4.5 | 175 | 13 | 1200
COc1ccc(S(=O)(=O)N2CCN(C(=O)c3ccno3)CC2C(=O)NO)cc1 (stereo unspecified) | 62 |  | 147 |  | 
COc1ccc(S(=O)(=O)N2CCN(C(=O)COc3ccccc3)CC2C(=O)NO)cc1 (stereo unspecified) | 92 |  | 9.5 | 3 | 908
COc1ccc(S(=O)(=O)N2CCN(C(N)=O)CC2C(=O)NO)cc1 (stereo unspecified) | 115 | 3.6 | 20 | 2.3 | 537
COc1ccc(S(=O)(=O)N2CCN(C(=O)N3CCN(C)CC3)CC2C(=O)NO)cc1 (stereo unspecified) | 354 | 4.1 | 114 | 5 | 2690
COc1ccc(S(=O)(=O)N2CCN(C(C)=O)CC2C(=O)NO)cc1 (stereo unspecified) | 73 | 1 | 18 | 1.8 | 821
COc1ccc(S(=O)(=O)N2CCN(C(=O)NCc3ccccc3)CC2C(=O)NO)cc1 (stereo unspecified) | 99 | 2.4 | 17 | 3.8 | 416
COc1ccc(S(=O)(=O)N2CCN(C(=O)c3ccc(-c4ccccc4)cc3)CC2C(=O)NO)cc1 (stereo unspecified) | 43 | 0.9 | 23 |  | 931
